In the library only some 2.4% were active in any assay of this set; here they are far more common.
NPY2 pot ag = potentiators or agonists of human neuropeptide Y receptor Y2 | P49146 | cells expressing NPY-Y2, potentiator/agonist read-out | activation, % at 3.6 µM | actives 0.45% (n = 220,000); in the data active = activation above about 27%;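 also: cells stimulated with NPY near EC25 plus isoproterenol at EC100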
Target sequence (P49146 whole entry, looked up): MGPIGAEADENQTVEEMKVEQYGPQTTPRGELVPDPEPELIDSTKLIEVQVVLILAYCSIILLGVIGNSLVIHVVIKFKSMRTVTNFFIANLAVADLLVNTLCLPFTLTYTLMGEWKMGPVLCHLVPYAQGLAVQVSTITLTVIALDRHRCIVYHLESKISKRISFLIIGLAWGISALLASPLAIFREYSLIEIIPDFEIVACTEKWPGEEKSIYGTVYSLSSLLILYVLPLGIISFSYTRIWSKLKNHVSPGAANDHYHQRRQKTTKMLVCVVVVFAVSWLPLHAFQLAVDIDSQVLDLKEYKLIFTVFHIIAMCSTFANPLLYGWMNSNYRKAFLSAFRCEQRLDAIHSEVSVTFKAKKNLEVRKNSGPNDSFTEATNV
S1P4 agonist = activates the human S1P4 receptor; activation, % at 4.98 µM; S1P4-expressing cell line, agonist reporter assay; O95977; actives 0.35% (n = 220,000); AID 1509; in the data active = activation above about 11%
NPY-Y1 antag = blocks the human neuropeptide Y Y1 receptor; HEK293-CNG Y1 cells, membrane potential fluorescence; NPY at EC95, then isoproterenol; actives 1% (n = 200,000); P25929; inhibition, % at 3.6 µM; AID 1040;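 active = inhibition above the campaign mean inhibition of all tested compounds plus 3 SD, cut at about 20% in these data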
Target sequence (P25929 whole entry, looked up): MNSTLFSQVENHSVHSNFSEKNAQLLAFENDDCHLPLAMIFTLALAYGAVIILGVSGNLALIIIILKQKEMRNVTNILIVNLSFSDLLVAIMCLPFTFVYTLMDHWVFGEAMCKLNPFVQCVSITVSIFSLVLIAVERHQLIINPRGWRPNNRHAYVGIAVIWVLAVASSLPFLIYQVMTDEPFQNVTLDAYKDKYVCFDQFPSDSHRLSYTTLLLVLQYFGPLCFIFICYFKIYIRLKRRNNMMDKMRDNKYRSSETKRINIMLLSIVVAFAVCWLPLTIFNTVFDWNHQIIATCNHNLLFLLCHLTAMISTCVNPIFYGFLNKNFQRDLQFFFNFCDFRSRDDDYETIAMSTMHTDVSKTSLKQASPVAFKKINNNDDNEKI
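Test system: HEK293 cells co-expressing NPY Y1 receptor and cyclic-nucleotide gated channel; Also added: NPY (25 nM), isoproterenol (1 µM), Ro 20-1724 (25 µM); Compound dosing: one concentration, 3.6 µM, in 0.4% DMSO; Timing: dye 3 h, compound 60 min room temperature, stimulation 45 min; Technique: Membrane-potential fluorescent dye readout.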
NPY-Y2 antag = NPY-Y2 (human) receptor antagonism; AID 793; P49146; inhibition, % at 2.7 µM; NPY-Y2 expressing cells, antagonist mode; actives 0.99% (n = 140,000); in the data active = inhibition above about 17%
NPY-Y1 PAM-ag = human NPY-Y1 potentiation or agonism, primary screen; P25929; NPY-Y1 expressing cells, potentiator/agonist activation; activation, % at 3.6 µM; actives 0.37% (n = 220,000); AID 1304; in the data active = activation above about 33%, passing the limit was not always enough;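 also: cells stimulated with NPY at EC10 then isoproterenol at EC100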
S1P4 antag = antagonists of human S1P4 receptor | S1P4-expressing cells, antagonist mode, reporter read-out | O95977 | actives 0.26% (n = 220,000) | inhibition, % at 4.98 µM; in the data active = inhibition above about 29%
NPY-Y2 confirm = human NPY-Y2 potentiation or agonism, confirmation | shares compounds with NPY2 pot ag | cell-based NPY-Y2 potentiator/agonist assay | activation, % at 3.6 µM | actives 20% (n = 450); in the data active = activation above about 33%
NPY-Y1 potentiator = potentiates or activates NPY-Y1, counter-screen for NPY-Y2 hits | shares compounds with NPY2 pot ag | Y1 HEK293-CNG cells, membrane potential fluorescence | activation, % at 3.6 µM | actives 20% (n = 450) | AID 1651; in the data active = activation above about 45%;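 also: cells stimulated with submaximal NPY then isoproterenol with phosphodiesterase inhibitor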
NPY-Y1 agonist 2 = activates human NPY-Y1, counter-screen for NPY-Y2 potentiators. shares compounds with NPY2 pot ag. AID 1702. activation, % at 3.6 µM. HEK293 Y1-CNGC, membrane potential fluorescence, agonism. actives 37% (n = 450);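 active = activation above the mean of DMSO-only control wells plus 3 SD, cut at about 18% in these data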;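 also: cells stimulated with 1 µM isoproterenol plus the PDE inhibitor Ro 20-1724; Y1 agonists lower the membrane potential dye signal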
CNGC inh = cyclic nucleotide gated channel inhibition as counter-screen; actives 32% (n = 450); inhibition, % at 3.6 µM; HEK293-CNG parental, isoproterenol cAMP, membrane potential fluorescence; shares compounds with NPY2 pot ag; AID 1703;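 active = inhibition above the control-well mean plus 3 SD of those wells, cut at about 22% in these data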
Y2 agonist ctr = NPY-Y2 agonism, counter-screen for Y2 potentiators. HEK293 Y2/CNGC cells, membrane potential fluorescence, agonist mode. shares compounds with NPY2 pot ag. activation, % at 3.6 µM. AID 1710. actives 56% (n = 450);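 active = activation above the mean of solvent-only control wells plus 3 SD, cut at about 10% in these data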;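 also: cells stimulated by isoproterenol with no NPY added so direct agonism is tested; agonism lowers probe fluorescence through less cAMP and CNG channel opening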
Each line names hits and unclear results; the compound was inactive in the other large screens (follow-up assays come after a bar, where shown).

COC(=O)[C@H](CC(C)C)NC(=O)N1CCCCC1	none (no result: NPY-Y1 antag, NPY-Y2 antag)
COc1ccc(-c2noc(C(=O)NCc3ccc(F)cc3)n2)cc1OC	none (no result: NPY-Y2 antag)
O=C(CN1CCN(Cc2ccc(Cl)cc2)CC1)N/N=C/c1cccc(F)c1	NPY2 pot ag 99 (no result: NPY-Y1 antag, NPY-Y2 antag) | NPY-Y2 confirm inactive | NPY-Y1 potentiator inactive | NPY-Y1 agonist 2 inactive | CNGC inh inactive | Y2 agonist ctr inactive
O=C(COc1ccc(Cl)cc1)Nc1ncc([N+](=O)[O-])s1	NPY2 pot ag 40 (no result: NPY-Y2 antag) | NPY-Y2 confirm inactive | NPY-Y1 potentiator inactive | NPY-Y1 agonist 2 inactive | CNGC inh inactive | Y2 agonist ctr 10
COc1cccc(C(=O)Nc2ccccc2F)c1	NPY2 pot ag 30 (no result: NPY-Y2 antag) | NPY-Y2 confirm inactive | NPY-Y1 potentiator inactive | NPY-Y1 agonist 2 inactive | CNGC inh inactive | Y2 agonist ctr inactive
O=C(CNCCC1=CCCCC1)Nc1ccc(N2CCCCCC2)cc1	NPY2 pot ag 45 | NPY-Y2 confirm 39 | NPY-Y1 potentiator 45 | NPY-Y1 agonist 2 37 | CNGC inh 38 | Y2 agonist ctr 46
N/C(=N\OC(=O)c1ccc(OCC(F)(F)F)nc1)c1ccc(Cl)cc1	NPY2 pot ag 82 (no result: NPY-Y1 antag, NPY-Y2 antag) | NPY-Y2 confirm inactive | NPY-Y1 potentiator inactive | NPY-Y1 agonist 2 inactive | CNGC inh inactive | Y2 agonist ctr inactive
Clc1ccc(OCc2nnc(SCc3nc4ccccc4[nH]3)n2Cc2ccco2)cc1	NPY2 pot ag 40 | NPY-Y2 confirm inactive | NPY-Y1 potentiator inactive | NPY-Y1 agonist 2 inactive | CNGC inh inactive | Y2 agonist ctr 14
CC(C)NC[C@@H](O)c1ccc(O)c(O)c1	NPY2 pot ag 52 | NPY-Y2 confirm 54 | NPY-Y1 potentiator 51 | NPY-Y1 agonist 2 73 | CNGC inh 57 | Y2 agonist ctr 54
COc1ccc(-n2c(C)cc(C(=O)CN3C(=O)c4ccccc4C3=O)c2C)cc1	none
Cc1ccc(Nc2nc(N/N=C/c3c[nH]c4ccccc34)nc(N3CCOCC3)n2)cc1	NPY2 pot ag 27 | NPY-Y2 confirm 41 | NPY-Y1 potentiator 59 | NPY-Y1 agonist 2 33 | CNGC inh 42 | Y2 agonist ctr 44
N#C/C(=N\Nc1ccc(Cl)cc1)C(N)=S	NPY2 pot ag 54 (no result: NPY-Y1 antag, NPY-Y2 antag) | NPY-Y2 confirm inactive | NPY-Y1 potentiator inactive | NPY-Y1 agonist 2 inactive | CNGC inh inactive | Y2 agonist ctr inactive
CCOC(=O)CC(=O)CSc1nc2c(sc(=S)n2-c2ccccc2)c(=O)[nH]1	none
C=CCNc1cnn(CC(C)=O)c(=O)c1Br	none
N#C/C(=N\Nc1ccc(Cl)c(Cl)c1)C(=O)C1CC1	NPY2 pot ag 63 (no result: NPY-Y1 antag, NPY-Y2 antag) | NPY-Y2 confirm inactive | NPY-Y1 potentiator inactive | NPY-Y1 agonist 2 inactive | CNGC inh inactive | Y2 agonist ctr inactive
COCCc1ccc(OCC(O)CNC(C)C)cc1 (configuration not stated)	NPY2 pot ag 65 | NPY-Y2 confirm 38 | NPY-Y1 potentiator inactive | NPY-Y1 agonist 2 34 | CNGC inh inactive | Y2 agonist ctr 28
CC1CCCN(Cc2nc3c(c(=O)n(C)c(=O)n3C)n2CC(N)=O)C1 (configuration not stated)	none
Cc1cccc2c1CC(C)(C)N=C2C1=C(O)CC(C)(C)CC1=O	NPY2 pot ag 76 | NPY-Y2 confirm inactive | NPY-Y1 potentiator inactive | NPY-Y1 agonist 2 inactive | CNGC inh inactive | Y2 agonist ctr inactive
O=c1[nH]c(-c2ccc3c(c2)OCO3)nc2c1sc(=S)n2-c1ccccc1	none (no result: NPY-Y2 antag)
CCN(CC)S(=O)(=O)c1ccc2[nH]cc(C(=O)NCCC3=CCCCC3)c(=O)c2c1	NPY2 pot ag 34 | NPY-Y2 confirm inactive | NPY-Y1 potentiator inactive | NPY-Y1 agonist 2 inactive | CNGC inh inactive | Y2 agonist ctr 23
Cc1ccc(CN2CCN(Cc3cn[nH]c3-c3ccccc3)CC2CCO)o1 (configuration not stated)	none (no result: NPY-Y2 antag)
CCOc1ccc2nc(NC(=O)C3CCN(c4cnccn4)CC3)sc2c1	none
Fc1ccc(Cn2c(-c3cscn3)nc3ccccc32)c(Cl)c1	none
N#Cc1nc(Cc2cccc3ccccc23)oc1NCCN1CCOCC1	none
O=C(c1cc(COc2c(F)cccc2F)on1)N1CCC(c2ccncc2)CC1	NPY2 pot ag 36 (no result: NPY-Y2 antag) | NPY-Y2 confirm inactive | NPY-Y1 potentiator inactive | NPY-Y1 agonist 2 inactive | CNGC inh inactive | Y2 agonist ctr inactive
N#Cc1cc(S(=O)(=O)c2ccc(Cl)cc2)c(N)[nH]c1=O	NPY2 pot ag 54 (no result: NPY-Y2 antag) | NPY-Y2 confirm inactive | NPY-Y1 potentiator inactive | NPY-Y1 agonist 2 inactive | CNGC inh inactive | Y2 agonist ctr inactive
NC(=O)NCc1ccccc1Cl	none (no result: NPY-Y2 antag)
CC(=O)Nc1ccc(SCC(=O)N(CCC#N)c2cc(C)cc(C)c2)cc1	none
Cc1cccc(C)c1Nc1c(-c2ccc(N3CCOCC3)cc2)nc2ncccn12	NPY2 pot ag 43 | NPY-Y2 confirm 91 | NPY-Y1 potentiator 111 | NPY-Y1 agonist 2 96 | CNGC inh 83 | Y2 agonist ctr 97
FC(F)(F)c1cnc(NNC(=S)Nc2ccc(Cl)cc2)c(Cl)c1	NPY2 pot ag 42 | NPY-Y2 confirm inactive | NPY-Y1 potentiator inactive | NPY-Y1 agonist 2 inactive | CNGC inh inactive | Y2 agonist ctr 16
COc1ccccc1CNC(=O)CCNS(=O)(=O)c1cccc2nsnc12	none
CCN(CC)CCNC(=S)Nc1ccc2nc(N3CCCC3)cc(C)c2c1	none (no result: NPY-Y2 antag)
COC(=O)c1[nH]c2c(c1C)C(=O)CC(c1ccccc1)C2 (configuration not stated)	none
C#CCn1c(S(=O)(=O)Cc2ccccc2Cl)nc(-c2ccccc2)c1-c1ccccc1	none
COC(=O)c1ccc(COc2ccc(C)cc2[N+](=O)[O-])o1	NPY2 pot ag 56 (no result: NPY-Y1 antag, NPY-Y2 antag) | NPY-Y2 confirm inactive | NPY-Y1 potentiator inactive | NPY-Y1 agonist 2 inactive | CNGC inh inactive | Y2 agonist ctr inactive
Cc1ccc(NC(=O)COC(=O)c2ccccc2-c2nc3ccccc3s2)c(C)c1	none
Cc1nc(CC(=O)N2CCN(S(=O)(=O)c3ccccc3C#N)CC2)cs1	none
O=C(NCc1ccccc1Cl)NCc1ccccc1Cl	NPY2 pot ag 99 (no result: NPY-Y1 antag, NPY-Y2 antag) | NPY-Y2 confirm inactive | NPY-Y1 potentiator inactive | NPY-Y1 agonist 2 inactive | CNGC inh inactive | Y2 agonist ctr inactive

Source: PubChem BioAssay
